Test [1] is described as follows: S. cerevisiae growth inhibition in permissive medium (OD615), pilot counter-assay for S. cerevisiae lifespan shortening project, permissive growth control (AID 705). The conditions noted are these: OD615, 24 h, at 10 µM, stronger effect = higher value. A digest of the protocol: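 assay system = Saccharomyces cerevisiae strain carrying genetically modified DeaD replicative-lifespan system | medium = SC raffinose/galactose permissive medium | dosing = 10 µM single dose, 0.25% DMSO | schedule = 24 h compound exposure at 30 °C after 4 h pre-growth | measured by = OD at 615 nm | read-out basis = growth inhibition from lowered OD615 after 24 h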

The nature of test [2]: S. cerevisiae growth inhibition in restrictive medium, OD615, pilot screen, restrictive growth control, yeast lifespan reduction project (AID 706;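 active means growth inhibition above a set limit, 3 SD over mean compound inhibition, in both replicates, cut at about 43% in these data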). The conditions noted are these: OD615, 48 h, at 10 µM, stronger effect = higher value. A digest of the protocol: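 Buffer or medium: CSMM-D glucose medium. Material: genetically modified Saccharomyces cerevisiae, DeaD replicative lifespan assay strain. Times: 48 h compound exposure at 30 °C. Measured by: optical density at 615 nm.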

A short description of test [3]: doxorubicin toxicity protection in MRP-1 cells – H69AR cells, CellTiter-Glo, duplicate, MRP-1 activator project, pilot screen (AID 807;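 active means viability increase at or above a cutoff of the median across tested compounds plus 3 SD, cut at about 8.5% in these data, passing the limit was not always enough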;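 further: compound pretreatment 18-22 h then 72 h combined with doxorubicin; 0% = doxorubicin alone and 100% = vehicle without doxorubicin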). The conditions noted are these: H69AR viability with doxorubicin, CellTiter-Glo luminescence; at 10 µM; stronger effect = higher value.
Test [4] is described as follows: viability of HCT116 without oncogenic beta-catenin – human colon tumor cells, pilot screen (AID 823;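 active means cell viability at or below a set limit in both duplicate runs, the limit being the all-compound median minus 4 SD, cut at about 23% in these data, passing the limit was not always enough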;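 further: 0% = wells killed by 20 µM Hyamine and 100% = untreated DMSO cell wells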). The conditions noted are these: HCT116 beta-catenin knockout viability, CellTiter-Glo, 60 h; at 10 µM; stronger effect = lower value. Background: Cellular ATP, detected with luciferase, serves as a proxy for viable cell number.
Test [5] in a line: RAM pathway blockade in budding yeast – dse1pr::URA3 reporter, 5-FOA selection, pilot screen (AID 869;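 active means inhibition over a set limit, the all-compound mean plus 3 SD, in both replicate runs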;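 further: 0% = DMSO wells with no growth and 100% = 10 µM 1-NA-PP1 with full growth; RAM network block rescues cells from 5-FOA so hits raise OD615 growth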). The conditions noted are these: S. cerevisiae dse1pr::URA3 5-FOA growth, OD615, 2 d; at 10 µM; stronger effect = higher value; strain carries analog-sensitive mutant Cbk1 kinase.
Test [6] can be described thus: RAM signaling pathway blockade in yeast – S. cerevisiae, Pdr1DBD-CYC8 efflux-inhibited sensitized strain, primary screen (AID 1298;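 active means RAM network inhibition above 8.4% in each of two replicates, 3 SD over the compound average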;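 further: 0% = DMSO untreated cells without growth and 100% = 10 µM 1-NA-PP1 full growth; higher means more yeast growth rescued from 5-FOA killing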). The conditions noted are these: S. cerevisiae cbk1-as DSE1-URA3 strain, 5-FOA growth OD615, 2 d; at 50 µM; stronger effect = higher value.

The structures appear in SMILES notation. Values without a mark were called inactive. Inconclusive results are not listed. Activity calls are given as the source filed them.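 How the source made its calls, unless noted: active means growth inhibition above 25% in both replicates, a cutoff set 3 SD above the mean; inconclusive means above 25% in only one replicate; inactive means the rest.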

`Cc1ccnc(Sc2nc3c(c(=O)[nH]c(=O)n3C)n2CCCc2ccccc2)n1`: the growth inhibition was -17.7% in test [1] and 2.31% in test [2]. In test [3], the viability increase was -2.18%. Moreover, the viability (commonly a read-out of living cells in per cent, often relative to untreated cells) in test [4] is 91.8%. The inhibition (commonly the change of the read-out against control, counted positive when it falls) in test [5] is 1.6%. Moreover, the RAM network inhibition in test [6] is 1.4%.

For `CN(C)/C=C1/Sc2ccccc2C1=O`, the growth inhibition was -13.4% in test [1] and 10% in test [2]. Further, the viability increase in test [3] was -3.51%. In test [4], the viability was 103%. In test [5], the inhibition is 1.11%. Further, the RAM network inhibition in test [6] was -0.73%.

For the molecule `CCN1CCN(Cc2nc3c(c(=O)n(C)c(=O)n3C)n2C(C)C(C)=O)CC1` (stereo not given), the growth inhibition was -32.2% in test [1] and -4.38% in test [2]. Moreover, the viability increase in test [3] is -1.83%. Besides, the viability in test [4] was 89.7%. Also, in test [5], the inhibition is 1.41%. Also, the RAM network inhibition in test [6] was 4.46%.

For the molecule `Cc1sc(NC(=O)c2ccco2)c(C(c2cccnc2)N2CCN(c3ccc(F)cc3)CC2)c1C` (stereo not given), the figures for the growth inhibition in test [1] and in test [2] were -8.72% and 6.02%, respectively. Moreover, in test [3], the viability increase is -5.73%. Moreover, in test [4], the viability was 13.3% (active). Further, the inhibition in test [5] is 1.42%. Besides, the RAM network inhibition in test [6] was 7.4%.

For the molecule `Cc1cccc(N(CC(=O)Nc2c(C)n(C)n(-c3ccccc3)c2=O)S(C)(=O)=O)c1C`, the growth inhibition was -16.3% in test [1] and -3.62% in test [2]. Also, the viability increase in test [3] is -1.08%. Further, the viability in test [4] is 95.3%. For the same molecule, the inhibition in test [5] was 1.41%. Further, in test [6], the RAM network inhibition is 5.77%.

For the molecule `CCN1C(=S)SC(=O)C1=C1C=C(C)OC(C)=C1`, the growth inhibition is -11% in test [1] and 14.9% in test [2]. Further, in test [3], the viability increase was -3.02%. In addition, the viability in test [4] was 91.9%. The inhibition in test [5] is 2.55%. In test [6], the RAM network inhibition is 5.1%.

`Cc1cc(Nc2nc3c(c(=O)n(C)c(=O)n3C)n2C)n(-c2ccc(Cl)cc2)n1`: the growth inhibition is 9.41% in test [1] and 3.67% in test [2]. Further, the viability increase in test [3] was -3.74%. In addition, the viability in test [4] is 92.7%. Moreover, in test [5], the inhibition was 3.25%. In addition, the RAM network inhibition in test [6] is 3.85%.

`Cn1cnnc1SCc1ccc(C(=O)O)cc1`: the growth inhibition was -5.04% in test [1] and 7.69% in test [2]. Further, the viability increase in test [3] is -1.36%. In addition, the viability in test [4] was 98.1%. Besides, the inhibition in test [5] is 1.06%. Also, in test [6], the RAM network inhibition was 1.81%.

For the molecule `CC(C)c1nc2sc3c(SCC(=O)NCc4ccco4)ncnc3c2c2c1CCC2`, the growth inhibition in test [1] is -6.53%; in test [2], -1.46%. Also, the viability increase in test [3] is -5.63%. Moreover, the viability in test [4] was 91.7%. Besides, the inhibition in test [5] is 1.31%. Besides, the RAM network inhibition in test [6] is 5.66%.

Turning to `CCN(CC)S(=O)(=O)c1ccc(NC(=O)Cn2c(=O)oc3ccccc32)cc1`, the growth inhibition in test [1] is -12.3%; in test [2], -11.6%. Moreover, the viability increase in test [3] was -3.33%. Also, the viability in test [4] is 96.7%. Besides, in test [5], the inhibition is 2.38%. Further, the RAM network inhibition in test [6] was 5.71%.

In the case of `Cc1ccccc1-c1nnc(SCC(=O)Nc2ccc(Cl)cc2)n1N`, the growth inhibition was -8.16% in test [1] and 0.61% in test [2]. In addition, the viability increase in test [3] was 2.22%. Besides, the viability in test [4] is 94.5%. In test [5], the inhibition was 1.17%. Also, the RAM network inhibition in test [6] was 5.42%.

For `Cn1cc(S(=O)(=O)CC(=O)Nc2ccc3c(c2)OCCO3)c2ccccc21`, the growth inhibition was -14.9% in test [1] and -1.21% in test [2]. For the same molecule, in test [3], the viability increase is -1.77%. Moreover, in test [4], the viability was 106%. In addition, in test [5], the inhibition was 3.01%. In test [6], the RAM network inhibition was 3.07%.

For the molecule `Fc1ccc(Br)cc1C1C=C(c2cccnc2)Nc2ncnn21` (stereo not given), the growth inhibition in test [1] was 6.35%; in test [2], 46.9% (active). The viability increase in test [3] is -4.62%. For the same molecule, the viability in test [4] was 44.5%. The inhibition in test [5] is 3.21%. Also, the RAM network inhibition in test [6] is 21.7% (active).

With `COc1cc(C2C(C(=O)c3ccco3)=C(O)C(=O)N2CCc2ccccc2)ccc1O` (stereo not given), the growth inhibition was -1.96% in test [1] and -3.74% in test [2]. Also, in test [3], the viability increase is -3.47%. Further, the viability in test [4] is 95.8%. Moreover, in test [5], the inhibition is 0.735%. In test [6], the RAM network inhibition was -0.31%.

As for `COC(=O)c1cc(=O)n(Cc2ccco2)c(=Nc2ccc(F)c(Cl)c2)s1`, the results for the growth inhibition in test [1] and in test [2] were -17.1% and -11.1%, respectively. Further, the viability increase in test [3] is -8.24%. Besides, the viability in test [4] was 9.25% (active). The inhibition in test [5] is 2.19%. Besides, in test [6], the RAM network inhibition was 10.1%.

On to `COc1ccccc1NC1=NCC(=O)N1Cc1ccccc1`, for which the growth inhibition in test [1] is -30.4%; in test [2], -3.24%. Also, the viability increase in test [3] is -0.5%. In test [4], the viability is 93.9%. The inhibition in test [5] is 3.58%. In addition, the RAM network inhibition in test [6] was 4.78%.

`COc1ccc(-c2cc(NCCc3ccncc3)n3ncnc3n2)cc1`: the growth inhibition is -9.14% in test [1] and 14.2% in test [2]. Also, the viability increase in test [3] was -4.7%. Also, the viability in test [4] was 95.2%. For the same molecule, the inhibition in test [5] is 0.97%. Moreover, the RAM network inhibition in test [6] is 7.01%.

On to `COc1ccc(CNc2oc(COc3ccccc3)nc2C#N)cc1`, for which the growth inhibition was -9.65% in test [1] and -2.3% in test [2]. Moreover, the viability increase in test [3] was -2.11%. The viability in test [4] was 79%. In addition, in test [5], the inhibition is 4.33%. Also, the RAM network inhibition in test [6] was 2.19%.

On to `Cc1cccc(N2CCN(c3nc4ccccc4n4cnnc34)CC2)c1C`, for which the growth inhibition in test [1] was -11.7%; in test [2], -6.28%. Moreover, the viability increase in test [3] was -4.42%. Besides, the viability in test [4] is 49.3%. The inhibition in test [5] is 1.89%. Besides, in test [6], the RAM network inhibition is -0.66%.

For `CC1(C)Cc2c(sc3c2c(=N)n(Cc2ccco2)c(=O)n3CC(=O)Nc2cccc(Cl)c2)CO1`, the growth inhibition in test [1] is -9.23%; in test [2], -8.69%. The viability increase in test [3] is -6.27%. For the same molecule, the viability in test [4] is 75%. For the same molecule, in test [5], the inhibition was 3.25%. In test [6], the RAM network inhibition was 5.15%.
